Experiment [1] concerns LCC-6-MDR orthotopic tumor. Briefly: Anti-tumor efficacy in orthotopic LCC-6-MDR breast cancer model. The following applies: q4d x 4; 60 mg/kg PTX and/or 4.5 mg/kg C6CP, cisplatin 3 mg/kg. The class given is in vivo, mice.
For experiment [2], the system named is A2780 ovarian cancer cell line. Briefly: MTT cytotoxicity assay in A2780 cells. The class given is cell-based, human. The following applies: 72 h. The gist of the method:
(§1)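 Cells grown in RPMI1640 with 10% FBS and 1% penicillin-streptomycin, seeded at 3000 cells/well 24 h before treatment, then exposed to free or micelle-incorporated drug serially diluted in full medium for 72 h. MTT added for 4 h at 37°C, formazan dissolved in DMSO, absorbance read at 562 nm. Survival relative to untreated wells; six wells, mean ± standard deviation; IC50 from fitted curves.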
Background: Tetrazolium dyes change colour on reduction, which living cells bring about.

In experiment [3] the test system is A2780/CisR ovarian cancer xenograft. Description: Anti-tumor efficacy in A2780/CisR ovarian cancer xenograft model. The class given is in vivo, mice. As to conditions: q4d x 4, 20 mg/kg PTX and/or 20 mg/kg CP, cisplatin 3 mg/kg.
Experiment [4] deals with A2780/CisR (cisplatin resistant) ovarian cancer cell line. Briefly: MTT cytotoxicity and combination index in A2780/CisR cells. Type of experiment: cell-based, human. The following applies: 72 h. The gist of the method:
as §1

This note sets out measurements from article PMC6331221 (Biomaterials, 2018).

`N.N.[Cl][Pt][Cl]` [cisplatin]: the “antitumor effect” value in experiment [1] is recorded as “considerable antitumor effect”. Moreover, the IC50 is 1.141 µg/mL in experiment [2] and 10.88 µg/mL in experiment [4]. The “effect on tumor growth” value in experiment [3] was “small but significant effect by delaying the tumor growth”. Besides, the median lifespan in experiment [3] (untreated 10.5 days) is 14.5 days.

For orientation: IC50 means the midpoint of a concentration-inhibition curve.
